For series [1], the system named is Cc1cn([C@H]2C[C@H](O)[C@@H](COP(=O)(O)OP(=O)(O)OP(=O)(O)O)O2)c(=O)[nH]c1=O. The experiment in a line: Activity of HIV1 Reverse transcriptase P119S mutant. Particulars: Human immunodeficiency virus 1.
Series [2] shares this test system. The experiment in a line: Ratio of Kcat to Km for HIV1 Reverse transcriptase P119S mutant. As to conditions: Human immunodeficiency virus 1.
Series [3] deals with Human immunodeficiency virus 1. The experiment in a line: Antiviral activity against HIV1 pNL4-3 harboring Reverse transcriptase P119S/M184V mutant gene infected in TZM-bl cells after 72 hrs by luciferase assay. It counts as functional, organism-based. As to conditions: Human immunodeficiency virus 1, pNL4-3, TZM-bl. In short, it runs like this: (§1)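 TZM-bl cells (LTR-driven luciferase reporter) at 5 × 10^4 per well in RPMI 1640 with 10% dialyzed FBS. They were preincubated 16 h at 37°C with a range of 4′-Ed4T, d4T, 3TC or AZT, then infected with NL4-3-derived clones at MOI 0.01. After 72 h, lysates were read for luciferase, with uninfected background subtracted. EC50 is from % of no-drug signal, reported as mean ± SD of three experiments.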

In series [4] the test system is Human immunodeficiency virus 1. Kind of series: Antiviral activity against HIV1 pNL4-3 harboring Reverse transcriptase T165A mutant gene infected in TZM-bl cells after 72 hrs by luciferase assay. It counts as functional, organism-based. As to conditions: Human immunodeficiency virus 1, pNL4-3, TZM-bl. The method in brief: as §1
Series [5] concerns Human immunodeficiency virus 1. The experiment in a line: Antiviral activity against HIV1 pNL4-3 harboring Reverse transcriptase T165A/M184V mutant gene infected in TZM-bl cells after 72 hrs by luciferase assay. In kind it is functional, organism-based. As to conditions: Human immunodeficiency virus 1, pNL4-3, TZM-bl. The method in brief:
as §1

The test system of series [6] is Human immunodeficiency virus 1. Kind of series: Antiviral activity against HIV1 pNL4-3 harboring chimeric pTKD infected in TZM-bl cells after 72 hrs by luciferase assay. As to conditions: Human immunodeficiency virus 1, pNL4-3, TZM-bl. It counts as functional, organism-based. The method in brief:
as §1

For series [7], the system named is Human immunodeficiency virus 1. Kind of series: Antiviral activity against HIV1 pNL4-3 harboring Reverse transcriptase P119S/T165A mutant gene infected in TZM-bl cells after 72 hrs by luciferase assay. It counts as functional, organism-based. As to conditions: Human immunodeficiency virus 1, pNL4-3, TZM-bl. In short, it runs like this:
as §1

Series [8] relates to Human immunodeficiency virus 1. The experiment in a line: Antiviral activity against HIV1 pNL4-3 harboring Reverse transcriptase M184V mutant gene infected in TZM-bl cells after 72 hrs by luciferase assay. It counts as functional, organism-based. As to conditions: Human immunodeficiency virus 1, pNL4-3, TZM-bl. In short, it runs like this:
as §1

The test system of series [9] is Human immunodeficiency virus 1. The experiment in a line: Antiviral activity against HIV1 pNL4-3 harboring Reverse transcriptase P119S mutant gene infected in TZM-bl cells after 72 hrs by luciferase assay. It counts as functional, organism-based. Particulars: Human immunodeficiency virus 1, pNL4-3, TZM-bl. The method in brief:
as §1

Series [10] has as its system Human immunodeficiency virus 1. Kind of series: Antiviral activity against wild-type HIV1 pNL4-3 infected in TZM-bl cells by luciferase assay. In kind it is functional, organism-based. Particulars: Human immunodeficiency virus 1, pNL4-3, TZM-bl. The method in brief: as §1
The test system of series [11] is Human immunodeficiency virus 1. Kind of series: Antiviral activity against HIV1 pNL4-3 harboring Reverse transcriptase P119S/T165A/M184V mutant gene infected in TZM-bl cells after 72 hrs by luciferase assay. In kind it is functional, organism-based. Particulars: Human immunodeficiency virus 1, pNL4-3, TZM-bl. In short, it runs like this: as §1
For series [12], the system named is Cc1cn([C@H]2C[C@H](O)[C@@H](COP(=O)(O)OP(=O)(O)OP(=O)(O)O)O2)c(=O)[nH]c1=O. Kind of series: Ratio of Kcat to Km for HIV1 Reverse transcriptase P119S/M184V mutant. Particulars: Human immunodeficiency virus 1.
The test system is the same in series [13]. Kind of series: Activity of HIV1 Reverse transcriptase P119S/M184V mutant. As to conditions: Human immunodeficiency virus 1.
The test system is the same in series [14]. The experiment in a line: Activity of HIV1 Reverse transcriptase T165A mutant. As to conditions: Human immunodeficiency virus 1.
For series [15] the test system is unchanged. The experiment in a line: Ratio of Kcat to Km for HIV1 Reverse transcriptase T165A mutant. As to conditions: Human immunodeficiency virus 1.

The record followed here is ChEMBL document CHEMBL1649255, “Impact of novel human immunodeficiency virus type 1 reverse transcriptase mutations P119S and T165A on 4'-ethynylthymidine analog resistance profile” (Antimicrob Agents Chemother, 2009).

The Km is the substrate concentration at which the rate is half of its maximum. For orientation: EC50 means the concentration needed to bring the measured effect to its halfway point.

Take “Human immunodeficiency virus type 1 reverse transcriptase (Human immunodeficiency virus 1) (from UniProt Q72547) P119S”: in series [1], the Km came out at 0.13 µM and the kcat was determined as 3.3 ×10⁻⁴ /s. Also, in series [2], the kcat/Km (10'-2/microM/s) was 2.5.

`Nc1ccn([C@@H]2CS[C@H](CO)O2)c(=O)n1` [LAMIVUDINE]: the EC50 was more than 60000 nM in series [3]; 1080 nM in [4]; more than 60000 nM in [5]; more than 60000 nM in series [6]; 2100 nM in series [7]; more than 60000 nM in [8]. Moreover, the results for the EC50 in series [9], in [10] and in series [11] were 470 nM, 650 nM and more than 60000 nM, respectively.

Regarding “Human immunodeficiency virus type 1 reverse transcriptase (Human immunodeficiency virus 1) (from UniProt Q72547) P119S,M184V”, the kcat/Km (10'-2/microM/s) in series [12] amounted to 2.2. Besides, in [13], the Km was 0.18 µM and the kcat was 4 ×10⁻⁵ /s.

Turning to `C=C[C@@]1(CO)C=C[C@H](n2cc(C)c(=O)[nH]c2=O)O1`, the EC50 stood at 1380 nM in series [3]; 580 nM in series [4]; 1320 nM in [5]; 2100 nM in series [6]; 350 nM in [7]; 980 nM in series [8]. Further, the values for the half-maximal effective concentration (EC50) in series [9], in series [10] and in [11] were 510 nM, 370 nM and 1960 nM, respectively.

Consider “Human immunodeficiency virus type 1 reverse transcriptase (Human immunodeficiency virus 1) (from UniProt Q72547) T165A”, for which, in [14], the Michaelis constant (Km) was 0.1 µM and the kcat is 2.7 ×10⁻⁵ /s. In addition, in [15], the kcat/Km (10'-2/microM/s) amounted to 2.7.

In the case of `Cc1cn([C@H]2C[C@H](N=[N+]=[N-])[C@@H](CO)O2)c(=O)[nH]c1=O` [ZIDOVUDINE], the EC50 in [3] was 11 nM; in series [4], 22 nM; in [5], 24 nM; in series [6], 8 nM; in series [7], 26 nM; in series [8], 11 nM. Also, the 50% effective concentration (EC50) in [9] was 17 nM; in [10] it was 23 nM; in series [11] it was 53 nM.
